In ChEMBL document CHEMBL5233277, “Oxidative Metabolism as a Modulator of Kratom's Biological Actions” (J Med Chem, 2021):
Active and inactive are the calls of the source. The calls are words filed in the database; no cut-off is given here.

How the values were obtained:
[1] = target: Mu-type opioid receptor (Mus musculus) (UniProt P42866); test: Partial agonist activity at mouse MOR expressed in CHO cell membranes assessed as stimulation of [35S]-GTPgammaS binding by measuring maximal efficacy incubated for 60 mins by scintillation spectroscopy analysis relative DAMGO; conditions: Membrane, filed as partial agonist
Sequence of Mu-type opioid receptor (Mus musculus) (P42866 whole entry): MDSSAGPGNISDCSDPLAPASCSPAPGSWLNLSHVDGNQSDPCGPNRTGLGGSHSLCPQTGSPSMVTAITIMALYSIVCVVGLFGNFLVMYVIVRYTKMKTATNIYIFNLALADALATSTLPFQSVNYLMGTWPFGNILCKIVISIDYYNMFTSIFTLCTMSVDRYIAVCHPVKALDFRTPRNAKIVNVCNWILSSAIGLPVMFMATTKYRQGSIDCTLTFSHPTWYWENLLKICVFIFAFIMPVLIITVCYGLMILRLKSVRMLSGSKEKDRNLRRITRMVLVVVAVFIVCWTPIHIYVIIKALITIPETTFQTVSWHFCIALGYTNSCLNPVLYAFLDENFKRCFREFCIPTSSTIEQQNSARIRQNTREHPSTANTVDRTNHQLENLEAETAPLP
Summary of the method: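 Membranes from CHO cells stably expressing mouse MOR were used in an agonist-stimulated [35S]GTPγS binding assay. […] Data are from three independent experiments, each run in triplicate.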

[2] = target: Kappa-type opioid receptor (Mus musculus) (UniProt P33534); test: Agonist activity at mouse KOR expressed in CHO cell membranes assessed as stimulation of [35S]-GTPgammaS binding by measuring maximal efficacy incubated for 60 mins by scintillation spectroscopy analysis relative to U50,488H; conditions: Membrane, filed as agonist
Sequence of Kappa-type opioid receptor (Mus musculus) (P33534 whole entry): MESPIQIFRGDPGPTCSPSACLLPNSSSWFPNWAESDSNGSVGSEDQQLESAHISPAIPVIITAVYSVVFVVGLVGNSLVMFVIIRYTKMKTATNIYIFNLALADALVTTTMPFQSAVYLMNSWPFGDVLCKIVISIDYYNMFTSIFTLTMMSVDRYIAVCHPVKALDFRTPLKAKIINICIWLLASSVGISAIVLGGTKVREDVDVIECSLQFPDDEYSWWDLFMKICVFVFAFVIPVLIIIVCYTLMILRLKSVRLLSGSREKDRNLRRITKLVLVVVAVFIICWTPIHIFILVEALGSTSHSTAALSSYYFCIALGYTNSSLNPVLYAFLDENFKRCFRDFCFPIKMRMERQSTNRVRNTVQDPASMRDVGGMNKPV
Summary of the method: (§1)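 CHO cell membranes stably expressing cloned mouse opioid receptors; agonist-stimulated [35S]GTPγS binding. […] Three independent experiments, each in triplicate.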

Mus musculus [3] = test: Antinociceptive activity in sc dosed 129Sv6 mouse model assessed as peak effect measured at 15 mins by radiant heat tail flick assay; assay type: functional; conditions: 129Sv6, 0.25 h
[4] = target: Kappa-type opioid receptor (Mus musculus) (UniProt P33534); test: (§2) Agonist activity at mouse KOR expressed in CHO cell membranes assessed as stimulation of [35S]-GTPgammaS binding incubated for 60 mins by scintillation spectroscopy analysis; conditions: Membrane
Summary of the method: (§3)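 CHO cell membranes stably expressing cloned mouse opioid receptors; agonist-stimulated [35S]GTPγS binding. Three independent experiments, each in triplicate.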

[5] = target: Mu-type opioid receptor (Mus musculus) (UniProt P42866); test: Agonist activity at mouse MOR expressed in CHO cell membranes assessed as stimulation of [35S]-GTPgammaS binding by measuring maximal efficacy incubated for 60 mins by scintillation spectroscopy analysis relative DAMGO; conditions: Membrane, filed as agonist; summary of the method: as §1
[6] = Toxicity in 129Sv6 mouse assessed as fatality at 10 ug, IT; conditions: in vivo, other, dose 10 µg
[7] = target: T1, Delta-type opioid receptor (Mus musculus, UniProt P32300); test: (§4) Antagonist activity at mouse DOR expressed in CHO cell membranes assessed as inhibition of DPDPE induced [35S]-GTPgammaS binding incubated for 60 mins by scintillation spectroscopy analysis; design: species or system Membrane
T1 sequence (P32300 whole entry): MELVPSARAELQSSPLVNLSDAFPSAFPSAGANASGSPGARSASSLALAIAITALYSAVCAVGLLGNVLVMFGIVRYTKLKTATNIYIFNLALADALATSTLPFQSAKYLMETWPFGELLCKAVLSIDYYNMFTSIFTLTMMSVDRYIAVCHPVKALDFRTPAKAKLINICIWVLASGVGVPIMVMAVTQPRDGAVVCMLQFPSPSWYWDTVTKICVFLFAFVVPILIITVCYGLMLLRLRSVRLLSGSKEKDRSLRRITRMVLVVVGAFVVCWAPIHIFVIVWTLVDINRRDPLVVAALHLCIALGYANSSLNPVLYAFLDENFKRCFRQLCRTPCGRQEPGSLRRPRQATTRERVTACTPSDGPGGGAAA

[8] = Drug concentration in C57BL/6J mouse brain at 30 mg/kg, po measured after 24 hrs by LC-MS/MS analysis; assay type: ADME, organism-based; conditions: in vivo, BLD = below limit of detection
[9] = Toxicity in MOR knock out C57BL/6J mouse at 50 mg/kg, sc in presence of norbinaltorphimine; assay type: organism-based; conditions: in vivo
[10] = Toxicity in sc dosed C57BL/6J mouse assessed as lethality at 50 mg/kg, sc; assay type: organism-based; conditions: in vivo, read-out: Activity
Summary of the method: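 Opioid-naïve C57BL/6J mice (n = 4) were given a single 50 mg/kg subcutaneous dose in DMSO/solutol/saline (1:1:8) and observed for lethality, reported as percent of animals dying.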

[11] = Toxicity in MOR knock out C57BL/6J mouse at 50 mg/kg, sc in presence of naltrindole; assay type: organism-based; conditions: in vivo
Mu-type opioid receptor [12] = target: T2, Mu-type opioid receptor (Mus musculus, UniProt P42866); test: Displacement of [125]IBNtxA from mouse MOR stably expressed in CHO cell membranes incubated for 90 mins; design: species or system Membrane
T2 sequence (P42866 whole entry): as the sequence (P42866 whole entry) above
Summary of the method: (§5)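 MOR: 50 mM potassium phosphate with 5 mM MgSO4, 20 μg/mL protein. KOR and DOR: 50 mM potassium phosphate pH 7.0, 40 μg/mL protein. 25 °C, 90 min; glass-fiber filtration; levallorphan 8 μM defines nonspecific binding. Ki from IC50; at least three replicates.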

Mus musculus [13] = species on record: Mus musculus; test: Antinociceptive activity in mouse; assay type: functional, organism-based
[14] = target: T1, Delta-type opioid receptor; test: Displacement of [125]IBNtxA from mouse DOR stably expressed in CHO cell membranes incubated for 90 mins; design: species or system Membrane; summary of the method: as §5
[15] = Toxicity in CD1 mouse assessed as fatality at 10 ug, IT; conditions: in vivo, other, dose 10 µg
[16] = Toxicity in sc dosed 129Sv6 mouse assessed as lethality; assay type: organism-based; conditions: in vivo
Summary of the method: (§6)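 Groups of mice (n = 6 per dose) received graded subcutaneous doses in DMSO/solutol/saline (1:1:8) and were scored for lethality. […] Strains were 129Sv6 for line 3 and CD1 for […], both purchased from Jackson Laboratories.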

Mu-type opioid receptor [17] = target: T2, Mu-type opioid receptor; test: Agonist activity at mouse MOR expressed in CHO cell membranes assessed as stimulation of [35S]-GTPgammaS binding incubated for 60 mins by scintillation spectroscopy analysis; design: species or system Membrane; summary of the method: as §3
[18] = target: T3, Kappa-type opioid receptor (Mus musculus, UniProt P33534); test: as §2; design: species or system Membrane; summary of the method: as §3
T3 sequence (P33534 whole entry): as the sequence (P33534 whole entry) above

[19] = Toxicity in C57BL/6J mouse at 50 mg/kg, sc in presence of norbinaltorphimine; assay type: organism-based; conditions: in vivo
[20] = Toxicity in C57BL/6J mouse at 50 mg/kg, sc in presence of naltrindole; assay type: organism-based; conditions: in vivo
[21] = Drug concentration in C57BL/6J mouse plasma at 30 mg/kg, po measured after 24 hrs by LC-MS/MS analysis; assay type: ADME, organism-based; conditions: in vivo, BLD = below limit of detection
[22] = target: T3, Kappa-type opioid receptor; test: Displacement of [125]IBNtxA from mouse KOR stably expressed in CHO cell membranes incubated for 90 mins; design: species or system Membrane; summary of the method: as §5
[23] = Toxicity in sc dosed CD1 mouse assessed as lethality; assay type: organism-based; conditions: in vivo; summary of the method: as §6
[24] = target: Delta-type opioid receptor (Mus musculus) (UniProt P32300); test: as §4; conditions: Membrane
Sequence of Delta-type opioid receptor (Mus musculus) (P32300 whole entry): as the sequence (P32300 whole entry) above

Mus musculus [25] = species on record: Mus musculus; test: animal or person; conditions: C57BL/6J, po, 0.5 h
Mus musculus [26] = species on record: Mus musculus; test: animal or person; conditions: 129Sv6, 0.5 h
Mus musculus [27] = species on record: Mus musculus; test: animal or person; conditions: 129Sv6, po, 1 h
[28] = Toxicity in C57BL/6J mouse assessed as conditioned place preference at 1 mg/kg, sc; assay type: organism-based; conditions: in vivo
Summary of the method: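 C57BL/6J mice (n = 18–24) were habituated to a two-compartment apparatus for 3 h per day over 2 days, then given a 20 min pre-conditioning baseline test. Conditioning used 20 min sessions with drug at 1 mg/kg/d sc or saline. On test day mice explored freely for 20 min, and a difference score was calculated.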

[29] = target: Mu-type opioid receptor (Mus musculus) (UniProt P42866); test: Potency index, ratio of mitragynine Ki to test compound Ki for displacement of [125]IBNtxA from mouse MOR stably expressed in CHO cell membranes incubated for 90 mins; conditions: Membrane
Mus musculus [30] = test: Potency index, ratio of morphine ED50 to test compound ED50 for antinociceptive activity in po dosed 129Sv6 mouse model assessed as peak effect measured at 15 mins by radiant heat tail flick assay; assay type: functional; conditions: 0.25 h
[31] = Drug concentration in C57BL/6J mouse plasma at 1 mg/kg, sc measured after 20 mins by LC-MS/MS analysis; assay type: ADME, organism-based
Mus musculus [32] = test: Antinociceptive activity in po dosed C57BL/6J mouse model assessed as peak effect measured at 20 mins by radiant heat tail flick assay; assay type: functional
Mus musculus [33] = test: Potency index, ratio of morphine ED50 to test compound ED50 for antinociceptive activity in po dosed C57BL/6J mouse model assessed as peak effect measured at 20 mins by radiant heat tail flick assay; assay type: functional
[34] = target: Mu-type opioid receptor (Mus musculus) (UniProt P42866); test: Potency index, ratio of mitragynine EC50 to test compound EC50 for agonist activity at mouse MOR expressed in CHO cell membranes assessed as stimulation of [35S]-GTPgammaS binding incubated for 60 mins by scintillation spectroscopy analysis; conditions: Membrane
[35] = Toxicity in C57BL/6J mouse assessed as hyperlocomotion at 1 mg/kg, sc measured after 20 mins; assay type: organism-based; conditions: in vivo
[36] = Drug concentration in C57BL/6J mouse brain at 1 mg/kg, sc measured after 20 mins by LC-MS/MS analysis; assay type: ADME, organism-based; conditions: read-out: Ct

| SMILES | Emax [2] [%] | ED50 (Mus musculus [3]) [mg/kg] | Emax [5] [%] | Ki (Mu-type opioid receptor [12]) [nM] | Ki [14] [nM] | EC50 (Mu-type opioid receptor [17]) [nM] | EC50 [18] [nM] | Ki [22] [nM] | other results |
| --- | --- | --- | --- | --- | --- | --- | --- | --- | --- |
| CC[C@@H]1CN2CCc3c([nH]c4cccc(OC)c34)[C@H]2C[C@@H]1/C(=C\OC)C(=O)OC | 58 | > 100 | – | – | – | – | – | – | Emax [1]: 45% |
| CC[C@H]1CN2CCc3c([nH]c4cccc(OC)c34)[C@@H]2C[C@@H]1/C(=C\OC)C(=O)OC | – | – | 43 | – | – | – | – | – | Activity [4]: inactive |
| CC[C@@H]1C[N+]2=C(C[C@@H]1/C(=C\OC)C(=O)OC)c1[nH]c3cccc(OC)c3c1CC2 | 64 | > 100 | – | 34.1 | 49.1 | 67.5 | 166 | 125 | Activity [6]: Toxic; IC50 [7]: 1100 nM; Ct [8]: Bld; Activity [9]: Toxic; mortality [10]: 100%; Activity [11]: Toxic; Activity (Mus musculus [13]): inactive; Activity [15]: Toxic; LD50 [16]: 48.4 mg/kg; Activity [19]: Toxic; Activity [20]: Toxic; Cp [21]: Bld; LD50 [23]: 74 mg/kg |
| CC[C@@H]1CN2CCc3c([nH]c4cccc(O)c34)[C@@H]2C[C@@H]1/C(=C\OC)C(=O)OC | 87 | > 100 | 62 | 216 | 1880 | – | 858 | 1180 | inhibition [24]: inactive |
| CN1CC[C@]23c4c5ccc(O)c4O[C@H]2[C@@H](O)C=C[C@H]3[C@H]1C5 [MORPHINE] | – | 0.68 | – | – | – | – | – | – | ED50 (Mus musculus [25]): 4.73 mg/kg; ED50 (Mus musculus [26]): 0.7 mg/kg; ED50 (Mus musculus [27]): 3.3 mg/kg |
| CC[C@@H]1C[N+]2([O-])CCc3c([nH]c4cccc(OC)c34)[C@@H]2C[C@@H]1/C(=C\OC)C(=O)OC (stereo not given in full) | – | – | – | 6900 | 4140 | – | – | 7180 | – |
| CC[C@@H]1CN2CC[C@@]3(O)C(=Nc4cccc(OC)c43)[C@@H]2C[C@@H]1/C(=C\OC)C(=O)OC | – | 0.2 | – | – | – | – | – | – | Activity [28]: Toxic; Ratio Ki [29]: 6; Ratio ED50 (Mus musculus [30]): 3; concentration at 20 min [31]: 270 nM; ED50 (Mus musculus [32]): 0.3 mg/kg; Ratio ED50 (Mus musculus [33]): 3; Ratio EC50 [34]: 4; Activity [35]: Non-Toxic; concentration at 20 min [36]: 450 nM |
| C=C[C@H]1CN2CCc3c([nH]c4cccc(OC)c34)[C@@H]2C[C@@H]1/C(=C\OC)C(=O)OC | 57 | > 100 | 54 | 666 | 3390 | 9380 | 3590 | 883 | IC50 [7]: > 10000 nM |
| CC[C@@H]1CN2CCc3c([nH]c4cccc(O[C@@H]5O[C@H](C(=O)O)[C@@H](O)[C@H](O)[C@H]5O)c34)[C@@H]2C[C@@H]1/C(=C\OC)C(=O)OC | 98 | > 30 | 102 | 1670 | 3240 | 5780 | 1140 | 1270 | inhibition [24]: inactive |
| CO/C=C(/C(=O)OC)[C@@H]1CCN2CC[C@]3(Nc4cccc(OC)c4C3=O)[C@@H]2C1 | – | 0.3 | – | – | – | – | – | – | Ratio ED50 (Mus musculus [30]): 2; concentration at 20 min [31]: 410 nM; ED50 (Mus musculus [32]): 0.26 mg/kg; Ratio ED50 (Mus musculus [33]): 2; Activity [35]: Non-Toxic; concentration at 20 min [36]: 70 nM |
